Source: ChEMBL document CHEMBL5724801, “EUbOPEN Chemogenomics Library - Multiplex” (2024)
“And” between values parts separate entries of the source, which are not always exact repeats. Equal entries are not always repeated.

Experiments:
U2OS = experiment: Multiplex assay against U2OS; format: toxicity, cell-based; conditions: human
How it was run: (§1)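 Live cells were stained at seeding with Hoechst33342, BioTracker Green Microtubule Cytoskeleton Dye, MitoTracker Red and Annexin V Alexa Fluor 680, then imaged on a CQ1 microscope at 37°C and 5% CO2 after compound addition. CellPathfinder machine-learning gating split cells into Hoechst high-intensity objects or normal cells. Normal cells were split into healthy, pyknosed or fragmented nuclei, and pyknosed cells into mitotic or apoptotic. Tubulin, mitochondrial-mass and membrane-permeability phenotypes are per cents of healthy-nucleus cells.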

HEK-293T = experiment: Multiplex assay against HEK293T; format: toxicity, cell-based; conditions: human; how it was run: as §1
[1] = 12 h, 1 µM, compound concentration 1 uM
[2] = 12 h, 10 µM, compound concentration 10 uM
[3] = 24 h, 1 µM, compound concentration 1 uM
[4] = 24 h, 10 µM, compound concentration 10 uM
[5] = 48 h, 1 µM, compound concentration 1 uM
[6] = 48 h, 10 µM, compound concentration 10 uM

CC(C)COc1ccc(CNC(=O)N(Cc2ccc(F)cc2)C2CCN(C)CC2)cc1 [PIMAVANSERIN]
Population Apoptotic (%) (U2OS; [1]): 84% and 100% | Population Fragmented Nuclei (%) (U2OS; [1]): 23% and 11% | Population Healthy Nuclei (%) (U2OS; [1]): 67% and 80% | Population Hoechst High Intensity Objects (%) (U2OS; [1]): 2% and 0% | Population Membrane Permeable-Phenotype (%) (U2OS; [1]): 6% | Population Mitochondria Different-Phenotype (%) (U2OS; [1]): 3% and 4% | Population Mitotic Cells (%) (U2OS; [1]): 16% and 0% | Population Normal (%) (U2OS; [1]): 97% and 99% | Population Pyknosed Nuclei (%) (U2OS; [1]): 9% and 7% | Population Tubulin-Different-Phenotype (%) (U2OS; [1]): 5% and 6% | Total Cell Count (U2OS; [1]): 265 and 136 | Population Apoptotic (%) (U2OS; [2]): 67% and 71% | Population Fragmented Nuclei (%) (U2OS; [2]): 23% and 18% | Population Healthy Nuclei (%) (U2OS; [2]): 48% and 54% | Population Hoechst High Intensity Objects (%) (U2OS; [2]): 5% and 4% | Population Membrane Permeable-Phenotype (%) (U2OS; [2]): 48% and 26% | Population Mitochondria Different-Phenotype (%) (U2OS; [2]): 73% and 70% | Population Mitotic Cells (%) (U2OS; [2]): 32% and 28% | Population Normal (%) (U2OS; [2]): 94% and 95% | Population Pyknosed Nuclei (%) (U2OS; [2]): 27% and 26% | Population Tubulin-Different-Phenotype (%) (U2OS; [2]): 77% and 52% | Total Cell Count (U2OS; [2]): 202 and 124 | Population Apoptotic (%) (U2OS; [3]): 92% and 78% | Population Fragmented Nuclei (%) (U2OS; [3]): 22% and 11% | Population Healthy Nuclei (%) (U2OS; [3]): 67% and 80% | Population Hoechst High Intensity Objects (%) (U2OS; [3]): 2% and 1% | Population Membrane Permeable-Phenotype (%) (U2OS; [3]): 10% and 11% | Population Mitochondria Different-Phenotype (%) (U2OS; [3]): 4% and 8% | Population Mitotic Cells (%) (U2OS; [3]): 7% and 21% | Population Normal (%) (U2OS; [3]): 97% and 98% | Population Pyknosed Nuclei (%) (U2OS; [3]): 9% and 8% | Population Tubulin-Different-Phenotype (%) (U2OS; [3]): 6% | Total Cell Count (U2OS; [3]): 294 and 163 | Population Apoptotic (%) (U2OS; [4]): 88% and 79% | Population Fragmented Nuclei (%) (U2OS; [4]): 28% and 16% | Population Healthy Nuclei (%) (U2OS; [4]): 40% and 50% | Population Hoechst High Intensity Objects (%) (U2OS; [4]): 10% and 3% | Population Membrane Permeable-Phenotype (%) (U2OS; [4]): 32% and 30% | Population Mitochondria Different-Phenotype (%) (U2OS; [4]): 67% and 75% | Population Mitotic Cells (%) (U2OS; [4]): 11% and 20% | Population Normal (%) (U2OS; [4]): 89% and 96% | Population Pyknosed Nuclei (%) (U2OS; [4]): 31% and 33% | Population Tubulin-Different-Phenotype (%) (U2OS; [4]): 49% | Total Cell Count (U2OS; [4]): 214 and 135 | Population Apoptotic (%) (U2OS; [5]): 87% and 92% | Population Fragmented Nuclei (%) (U2OS; [5]): 19% and 12% | Population Healthy Nuclei (%) (U2OS; [5]): 68% and 76% | Population Hoechst High Intensity Objects (%) (U2OS; [5]): 2% and 1% | Population Membrane Permeable-Phenotype (%) (U2OS; [5]): 6% and 5% | Population Mitochondria Different-Phenotype (%) (U2OS; [5]): 5% | Population Mitotic Cells (%) (U2OS; [5]): 12% and 7% | Population Normal (%) (U2OS; [5]): 97% and 98% | Population Pyknosed Nuclei (%) (U2OS; [5]): 12% and 11% | Population Tubulin-Different-Phenotype (%) (U2OS; [5]): 4% and 2% | Total Cell Count (U2OS; [5]): 393 and 234 | Population Apoptotic (%) (U2OS; [6]): 98% and 95% | Population Fragmented Nuclei (%) (U2OS; [6]): 38% | Population Healthy Nuclei (%) (U2OS; [6]): 19% and 15% | Population Hoechst High Intensity Objects (%) (U2OS; [6]): 13% and 8% | Population Membrane Permeable-Phenotype (%) (U2OS; [6]): 40% and 66% | Population Mitochondria Different-Phenotype (%) (U2OS; [6]): 56% and 80% | Population Mitotic Cells (%) (U2OS; [6]): 1% and 4% | Population Normal (%) (U2OS; [6]): 86% and 91% | Population Pyknosed Nuclei (%) (U2OS; [6]): 42% and 45% | Population Tubulin-Different-Phenotype (%) (U2OS; [6]): 54% and 71% | Total Cell Count (U2OS; [6]): 222 and 146 | Population Apoptotic (%) (HEK-293T; [1]): 39% and 54% | Population Fragmented Nuclei (%) (HEK-293T; [1]): 5% and 7% | Population Healthy Nuclei (%) (HEK-293T; [1]): 82% and 74% | Population Hoechst High Intensity Objects (%) (HEK-293T; [1]): 6% and 11% | Population Membrane Permeable-Phenotype (%) (HEK-293T; [1]): 0% | Population Mitochondria Different-Phenotype (%) (HEK-293T; [1]): 50% and 68% | Population Mitotic Cells (%) (HEK-293T; [1]): 60% and 46% | Population Normal (%) (HEK-293T; [1]): 93% and 88% | Population Pyknosed Nuclei (%) (HEK-293T; [1]): 11% and 18% | Population Tubulin-Different-Phenotype (%) (HEK-293T; [1]): 49% and 35% | Total Cell Count (HEK-293T; [1]): 430 and 311 | Population Apoptotic (%) (HEK-293T; [2]): 62% and 79% | Population Fragmented Nuclei (%) (HEK-293T; [2]): 10% and 7% | Population Healthy Nuclei (%) (HEK-293T; [2]): 60% and 64% | Population Hoechst High Intensity Objects (%) (HEK-293T; [2]): 19% and 25% | Population Membrane Permeable-Phenotype (%) (HEK-293T; [2]): 0% | Population Mitochondria Different-Phenotype (%) (HEK-293T; [2]): 89% and 87% | Population Mitotic Cells (%) (HEK-293T; [2]): 37% and 20% | Population Normal (%) (HEK-293T; [2]): 80% and 74% | Population Pyknosed Nuclei (%) (HEK-293T; [2]): 28% and 27% | Population Tubulin-Different-Phenotype (%) (HEK-293T; [2]): 81% and 66% | Total Cell Count (HEK-293T; [2]): 285 and 237 | Population Apoptotic (%) (HEK-293T; [3]): 33% and 48% | Population Fragmented Nuclei (%) (HEK-293T; [3]): 9% and 4% | Population Healthy Nuclei (%) (HEK-293T; [3]): 77% and 82% | Population Hoechst High Intensity Objects (%) (HEK-293T; [3]): 6% and 8% | Population Membrane Permeable-Phenotype (%) (HEK-293T; [3]): 2% and 0% | Population Mitochondria Different-Phenotype (%) (HEK-293T; [3]): 42% and 55% | Population Mitotic Cells (%) (HEK-293T; [3]): 66% and 51% | Population Normal (%) (HEK-293T; [3]): 93% and 91% | Population Pyknosed Nuclei (%) (HEK-293T; [3]): 13% and 12% | Population Tubulin-Different-Phenotype (%) (HEK-293T; [3]): 40% and 30%
